Experimental findings from ChEMBL document CHEMBL1129516, “Design, synthesis, and biological activities of cyclic lactam peptide analogues of dynorphine A(1-11)-NH2” (J Med Chem, 1996) are described below.

The species named for one test is Cavia porcellus. Kind of test: Ability to inhibit the electrically evoked contraction of the guinea pig ileum. It counts as functional, organism-based. Summed up: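 Longitudinal muscle-myenteric plexus strips from male Hartley guinea pigs (250-500 g) in 37 °C oxygenated Krebs, 1 g tension, transmural stimulation 0.1 Hz, 0.4-ms supramaximal pulses. At least four tissues; IC50 by Hill equation fit.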

Test [1] deals with Kappa-type opioid receptor (Cavia porcellus, UniProt P41144). Kind of test: Inhibition of [3H]U-69593 binding to Opioid receptor kappa 1 of plasma membrane homogenates of guinea pig brain. Format: cell-free.
Sequence of Kappa-type opioid receptor (P41144 whole entry): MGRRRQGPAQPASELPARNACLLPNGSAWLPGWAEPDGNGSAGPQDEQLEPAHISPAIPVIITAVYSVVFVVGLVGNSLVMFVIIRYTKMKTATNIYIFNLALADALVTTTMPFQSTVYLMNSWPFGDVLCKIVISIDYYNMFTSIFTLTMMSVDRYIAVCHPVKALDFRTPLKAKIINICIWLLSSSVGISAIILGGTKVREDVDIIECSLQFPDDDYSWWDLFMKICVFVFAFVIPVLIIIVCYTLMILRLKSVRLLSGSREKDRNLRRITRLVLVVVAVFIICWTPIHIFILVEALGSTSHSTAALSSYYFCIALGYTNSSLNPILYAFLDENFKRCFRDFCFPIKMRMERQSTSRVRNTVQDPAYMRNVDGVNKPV
The next test addresses Mu-type opioid receptor (Cavia porcellus, UniProt P97266). In words: Inhibition of [3H]DAMGO binding to Opioid receptor mu 1 of guinea pig brain membrane homogenates.
A short description of test [2]: Relative binding to mu and kappa opioid receptors (ratio of IC50).
Test [3] in a line: Relative binding to delta and kappa opioid receptors (ratio of IC50).
Test [4] has as its system Kappa opioid receptor (Cavia porcellus). Kind of test: Central (GPB) and Peripheral (GPI) Nervous Systems Selectivity at kappa Opioid Receptor.

Sequence of Mu-type opioid receptor (P97266 whole entry): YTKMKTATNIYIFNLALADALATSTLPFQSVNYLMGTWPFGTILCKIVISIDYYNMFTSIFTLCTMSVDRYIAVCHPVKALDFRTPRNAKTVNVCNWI

The term IC50 denotes the midpoint of a concentration-inhibition curve. High values mean weaker potency in that assay, low ones greater potency in that assay. In the case of `CC[C@H](C)[C@H](NC(=O)[C@H](CCCN=C(N)N)NC(=O)[C@H](CCCCN)NC(=O)[C@H](CC(C)C)NC(=O)[C@H](Cc1ccccc1)NC(=O)CNC(=O)[C@H](CC(=O)O)NC(=O)[C@@H](N)Cc1ccc(O)cc1)C(=O)N[C@@H](CCCN=C(N)N)C(=O)N1CCC[C@H]1C(=O)N[C@@H](CCCCN)C(N)=O`, the IC50 in the test filed under Cavia porcellus was 14.2 nM.
Take `CC[C@@H](C)[C@H]1NC(=O)[C@H](CCCN=C(N)N)NC(=O)[C@@H](CCCN=C(N)N)NC(=O)[C@H](NC(=O)[C@@H](Cc2ccccc2)NC(=O)CNC(=O)CNC(=O)[C@H](N)Cc2ccc(O)cc2)CCCCNC(=O)C[C@H](C(=O)N2CCC[C@H]2C(=O)N[C@H](CCCCN)C(N)=O)NC1=O`: the IC50 is 9300 nM in the test listed under Cavia porcellus, 100 nM in test [1] and 120 nM at Mu-type opioid receptor.
Regarding `CC[C@H](C)[C@H](NC(=O)[C@H](CCCCN)NC(=O)[C@H](CCCN=C(N)N)NC(=O)[C@H](CC(C)C)NC(=O)[C@H](Cc1ccccc1)NC(=O)[C@@H](CC(=O)O)NC(=O)CNC(=O)[C@@H](N)Cc1ccc(O)cc1)C(=O)N[C@@H](CCCN=C(N)N)C(=O)N1CCC[C@@H]1C(=O)N[C@H](CCCCN)C(N)=O`, the Selectivity worked out at 14 Ratio in test [2] and 19 Ratio in test [3]. The Ratio in test [4] came out at 110 Ratio.
Take `CC[C@H](C)[C@H](NC(=O)[C@H](CCCN=C(N)N)NC(=O)[C@H](CCCN=C(N)N)NC(=O)[C@H](CCCCN)NC(=O)[C@H](Cc1ccccc1)NC(=O)CNC(=O)CNC(=O)[C@@H](N)Cc1ccc(O)cc1)C(=O)N[C@@H](CC(=O)O)C(=O)N1CCC[C@H]1C(=O)N[C@@H](CCCCN)C(N)=O`: the results for the IC50 (in test [1]; at Mu-type opioid receptor) were 35 nM and 400 nM, respectively.
Take `CC[C@H](C)[C@H](NC(=O)[C@H](CCCCN)NC(=O)[C@H](CCCNC(=N)N)NC(=O)[C@H](CC(C)C)NC(=O)[C@H](Cc1ccccc1)NC(=O)[C@H](CC(=O)O)NC(=O)CNC(=O)[C@@H](N)Cc1ccc(O)cc1)C(=O)N[C@@H](CCCNC(=N)N)C(=O)N1CCC[C@H]1C(=O)N[C@@H](CCCCN)C(N)=O`: the IC50 in test [1] stood at 190 nM; on Mu-type opioid receptor, 1320 nM.
For `CC[C@H](C)[C@H](NC(=O)[C@H](CCCNC(=N)N)NC(=O)[C@@H]1CCCCNC(=O)C[C@H](NC(=O)[C@@H](N)Cc2ccc(O)cc2)C(=O)NCC(=O)N[C@@H](Cc2ccccc2)C(=O)N[C@@H](CC(C)C)C(=O)N1)C(=O)N[C@@H](CCCNC(=N)N)C(=O)N1CCC[C@H]1C(=O)N[C@@H](CCCCN)C(N)=O`, the IC50 in test [1] came to 110 nM; at Mu-type opioid receptor, 3.4 nM.
With `CC[C@H](C)[C@H](NC(=O)[C@H](CCCCN)NC(=O)[C@H](CCCNC(=N)N)NC(=O)[C@H](CC(C)C)NC(=O)[C@H](Cc1ccccc1)NC(=O)[C@@H](CC(=O)O)NC(=O)CNC(=O)[C@@H](N)Cc1ccc(O)cc1)C(=O)N[C@@H](CCCNC(=N)N)C(=O)N1CCC[C@H]1C(=O)N[C@@H](CCCCN)C(N)=O`, the half-inhibitory concentration (IC50) in test [1] is 47 nM; on Mu-type opioid receptor, 660 nM.
Turning to `CC[C@H](C)[C@H](NC(=O)[C@H]1CCCCNC(=O)C[C@@H](NC(=O)CNC(=O)[C@@H](N)Cc2ccc(O)cc2)C(=O)N[C@H](Cc2ccccc2)C(=O)N[C@@H](CC(C)C)C(=O)N[C@H](CCCN=C(N)N)C(=O)N1)C(=O)N[C@@H](CCCN=C(N)N)C(=O)N1CCC[C@@H]1C(=O)N[C@H](CCCCN)C(N)=O`, the IC50 in the test listed under Cavia porcellus is 1500 nM; in test [1], 25 nM; on Mu-type opioid receptor, 740 nM.
`CC[C@H](C)[C@H](NC(=O)[C@H](CCCN=C(N)N)NC(=O)[C@@H]1CCCCNC(=O)C[C@@H](NC(=O)[C@@H](N)Cc2ccc(O)cc2)C(=O)NCC(=O)N[C@H](Cc2ccccc2)C(=O)N[C@@H](CC(C)C)C(=O)N1)C(=O)N[C@@H](CCCN=C(N)N)C(=O)N1CCC[C@@H]1C(=O)N[C@H](CCCCN)C(N)=O`: the Selectivity in test [2] amounted to 29.8 Ratio; in test [3], 9.1 Ratio. Moreover, the Ratio in test [4] was 160 Ratio.
For the compound `CC[C@H](C)[C@H](NC(=O)[C@H](CCCN=C(N)N)NC(=O)[C@@H]1CCCCNC(=O)C[C@H](NC(=O)[C@@H](N)Cc2ccc(O)cc2)C(=O)NCC(=O)N[C@H](Cc2ccccc2)C(=O)N[C@@H](CC(C)C)C(=O)N1)C(=O)N[C@@H](CCCN=C(N)N)C(=O)N1CCC[C@@H]1C(=O)N[C@H](CCCCN)C(N)=O`, the results for the Selectivity in test [2] and in test [3] were 0.03 Ratio and 0.11 Ratio, respectively. Also, the Ratio in test [4] turned out to be 5.6 Ratio.
As for `CC[C@H](C)[C@H](NC(=O)[C@H](CCCCN)NC(=O)[C@H](CCCN=C(N)N)NC(=O)[C@H](CC(C)C)NC(=O)[C@H](Cc1ccccc1)NC(=O)[C@H](CC(=O)O)NC(=O)CNC(=O)[C@@H](N)Cc1ccc(O)cc1)C(=O)N[C@@H](CCCN=C(N)N)C(=O)N1CCC[C@@H]1C(=O)N[C@H](CCCCN)C(N)=O`, the Selectivity in test [2] is 7 Ratio; in test [3], 9.5 Ratio. In addition, the Ratio in test [4] was 72 Ratio.
Turning to `CC[C@H](C)[C@H](NC(=O)[C@H](CCCNC(=N)N)NC(=O)[C@@H]1CCCCNC(=O)C[C@@H](NC(=O)[C@@H](N)Cc2ccc(O)cc2)C(=O)NCC(=O)N[C@@H](Cc2ccccc2)C(=O)N[C@@H](CC(C)C)C(=O)N1)C(=O)N[C@@H](CCCNC(=N)N)C(=O)N1CCC[C@H]1C(=O)N[C@@H](CCCCN)C(N)=O`, the IC50 in test [1] stood at 100 nM; on Mu-type opioid receptor it was 2980 nM.
In the case of `CC[C@H](C)[C@H](NC(=O)[C@H](CCCN=C(N)N)NC(=O)[C@H](CCCN=C(N)N)NC(=O)[C@H](CCCCN)NC(=O)[C@H](Cc1ccccc1)NC(=O)CNC(=O)CNC(=O)[C@@H](N)Cc1ccc(O)cc1)C(=O)N[C@H](CC(=O)O)C(=O)N1CCC[C@H]1C(=O)N[C@@H](CCCCN)C(N)=O`, the IC50 in the test filed under Cavia porcellus came out at 4160 nM.
`CC[C@H](C)[C@H](NC(=O)[C@H]1CCCCNC(=O)C[C@H](NC(=O)CNC(=O)[C@@H](N)Cc2ccc(O)cc2)C(=O)N[C@H](Cc2ccccc2)C(=O)N[C@@H](CC(C)C)C(=O)N[C@H](CCCN=C(N)N)C(=O)N1)C(=O)N[C@@H](CCCN=C(N)N)C(=O)N1CCC[C@@H]1C(=O)N[C@H](CCCCN)C(N)=O`: the IC50 in the test listed under Cavia porcellus turned out to be 600 nM; in test [1], 4.9 nM; on Mu-type opioid receptor, 310 nM.
For the compound `CC[C@H](C)[C@H](NC(=O)[C@H](CCCNC(=N)N)NC(=O)[C@H](CCCNC(=N)N)NC(=O)[C@H](CCCCN)NC(=O)[C@H](Cc1ccccc1)NC(=O)CNC(=O)CNC(=O)[C@@H](N)Cc1ccc(O)cc1)C(=O)N[C@H](CC(=O)O)C(=O)N1CCC[C@H]1C(=O)N[C@@H](CCCCN)C(N)=O`, the IC50 is 17.5 nM in test [1] and 555 nM on Mu-type opioid receptor.
The matching figures for `CC[C@H](C)[C@H](NC(=O)[C@H](CCCNC(=N)N)NC(=O)[C@H](CCCCN)NC(=O)[C@H](CC(C)C)NC(=O)[C@H](Cc1ccccc1)NC(=O)CNC(=O)[C@H](CC(=O)O)NC(=O)[C@@H](N)Cc1ccc(O)cc1)C(=O)N[C@@H](CCCNC(=N)N)C(=O)N1CCC[C@H]1C(=O)N[C@@H](CCCCN)C(N)=O`: 1.5 nM and 0.08 nM.
`CC[C@@H](C)[C@H]1NC(=O)[C@H](CCCNC(=N)N)NC(=O)[C@@H](CCCNC(=N)N)NC(=O)[C@H](NC(=O)[C@@H](Cc2ccccc2)NC(=O)CNC(=O)CNC(=O)[C@H](N)Cc2ccc(O)cc2)CCCCNC(=O)C[C@@H](C(=O)N2CCC[C@H]2C(=O)N[C@H](CCCCN)C(N)=O)NC1=O`: the figures for the half-maximal inhibitory concentration (IC50) (in the test filed under Cavia porcellus; in test [1]; on Mu-type opioid receptor) were 2500 nM, 6.6 nM and 12 nM, respectively.
In the test filed under Cavia porcellus, `CC[C@H](C)[C@H](NC(=O)[C@H](CCCCN)NC(=O)[C@H](CCCN=C(N)N)NC(=O)[C@H](CC(C)C)NC(=O)[C@H](Cc1ccccc1)NC(=O)[C@H](CC(=O)O)NC(=O)CNC(=O)[C@@H](N)Cc1ccc(O)cc1)C(=O)N[C@@H](CCCN=C(N)N)C(=O)N1CCC[C@H]1C(=O)N[C@@H](CCCCN)C(N)=O` showed an IC50 of 13300 nM.
On the same count and under the same terms, to `CC[C@H](C)[C@H](NC(=O)[C@H](CCCN=C(N)N)NC(=O)[C@@H]1CCCCNC(=O)C[C@H](NC(=O)[C@@H](N)Cc2ccc(O)cc2)C(=O)NCC(=O)N[C@@H](Cc2ccccc2)C(=O)N[C@@H](CC(C)C)C(=O)N1)C(=O)N[C@@H](CCCN=C(N)N)C(=O)N1CCC[C@H]1C(=O)N[C@@H](CCCCN)C(N)=O` belongs 610 nM; to `CC[C@H](C)[C@H](NC(=O)[C@H](CCCCN)NC(=O)[C@H](CCCN=C(N)N)NC(=O)[C@H](CC(C)C)NC(=O)[C@H](Cc1ccccc1)NC(=O)[C@@H](CC(=O)O)NC(=O)CNC(=O)[C@@H](N)Cc1ccc(O)cc1)C(=O)N[C@@H](CCCN=C(N)N)C(=O)N1CCC[C@H]1C(=O)N[C@@H](CCCCN)C(N)=O`, 4900 nM.
The compound `CC[C@H](C)[C@H](NC(=O)[C@H](CCCN=C(N)N)NC(=O)[C@@H]1CCCCNC(=O)C[C@@H](NC(=O)[C@@H](N)Cc2ccc(O)cc2)C(=O)NCC(=O)N[C@@H](Cc2ccccc2)C(=O)N[C@@H](CC(C)C)C(=O)N1)C(=O)N[C@@H](CCCN=C(N)N)C(=O)N1CCC[C@H]1C(=O)N[C@@H](CCCCN)C(N)=O` had an IC50 in the test listed under Cavia porcellus of 16000 nM.
